Results taken from ChEMBL document CHEMBL4513216, “Probing the Open Global Health Chemical Diversity Library for Multistage-Active Starting Points for Next-Generation Antimalarials” (ACS Infect Dis, 2020).

test: Toxicity liver stage against HepG2, at 10uM; type: cell-based; design: test concentration 10 uM, cell line HepG2-A16-CD81EGFP; conditions: human, HepG2-A16-CD81EGFP cells; read-out: INHIBITION
Method in brief: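 Uninfected HepG2-A16-CD81EGFP cells, 3 × 10^3 per well, 1536-well, plated on prespotted compound at 10 μM final, parasite-free screening media added to match infected plates; puromycin 10 μM positive, DMSO 0.5% negative; run in parallel with 48 h PbLuc assay at 37 °C, 5% CO2; viability by CellTiter-Glo luminescence, normalized to controls.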

Compound | cytotoxicity at 10 µM [%]
CN1CC(=O)N(c2cccc(F)c2)CC12CCN(S(C)(=O)=O)C2 (configuration not stated) | 1.52
CN(C)CCN(Cc1ccco1)C(=O)Cc1cn2ccsc2n1 | 5.92
O=C(C(c1ccccc1)N1CCc2cncnc2C1)N1CCCCC1 (configuration not stated) | 1.26
Cc1ccccc1CN1CCC(CNc2ncnc3c2CCNCC3)C1 (configuration not stated) | -7.13
O=S(=O)(CCN1CCCC1Cn1cccn1)c1ccccc1 (configuration not stated) | -11.9
CNc1cncc(C2CCN(C(=O)c3cnco3)CC2)n1 | -5.68
CC(C)c1noc(C2CCN(C(=O)C3CCCO3)CC2)n1 (configuration not stated) | 8.35
CS(=O)(=O)NCc1cnc2n1CCN(Cc1cccnc1)CC2 | 5.66
COCC1CCN(c2cc(C3CN(C)CCO3)nc(C)n2)CC1 (configuration not stated) | 4.71
Cc1ccc(N2CCC3(CCN(C(N)=O)CC3)CC2)nn1 | 1.62
Cc1nn(C)c2nc(N3CCCCC3c3cccnc3)sc12 (configuration not stated) | -6.9
COCC(=O)N1CCC(O)(CN2CCN(c3ccccc3)CC2)C1 (configuration not stated) | -2.38
Cc1nc(N2CCOCC2)nc2c1CCN(Cc1nccn1C)CC2 | -125
COc1c(CNCCc2c[nH]c3ccccc23)c(C(C)C)nn1C | 3.41
CN(C)c1nc2c(c(=O)[nH]1)CCN(C(=O)c1c[nH]c(=O)c(Cl)c1)C2 | 6.32
O=C(Cc1ccc(Cl)cc1)N1CCC(O)(C(F)(F)F)C1 (configuration not stated) | -12.3
CC(C)c1nc2c(n1C)CCN(Cc1nc(-c3ccoc3)no1)C2 | -2.06
CCc1nnsc1C(=O)N(C)Cc1ccc(Br)o1 | -48.8
CN1CCC(Nc2ccc(F)cc2OCC(F)(F)F)C1=O (configuration not stated) | -0.898
O=C(CCCc1ncc(-c2ccccc2)o1)N1CCN(CCO)CC1 | -4.69
Cn1cccc1-c1cc(C(=O)N2CCCCC2c2ccc(F)cc2)[nH]n1 (configuration not stated) | -2.8
COCCN1CCCC(c2ncc(C(=O)N(C)C)c(C)n2)C1 (configuration not stated) | -1.21
O=C(NC[C@H]1OC[C@@H]2CCN(C3CCOCC3)C[C@@H]21)c1ccncc1 | 4.98

Compound | cytotoxicity at 10 µM [%]
N#Cc1cccc(S(=O)(=O)N2CCCCC2C(N)=O)c1 (configuration not stated) | 0.645
CCc1nn(C)c(Cl)c1CN1CCCC2(CC1)CN(C)C(=O)O2 (configuration not stated) | 5.63
CCN(C(C)=O)c1nc(CN2CCCC2Cn2cncn2)cs1 (configuration not stated) | -5.15
CCOCC1CN(C(=O)C2=CCCC2)Cc2cnn(C)c21 (configuration not stated) | 1.49
CSCCCN1C[C@@H]2CC[C@H]1CN(Cc1[nH]cnc1C)C2 | 1.2
CS(=O)(=O)CCSc1cccc(C#N)c1 | -5.61
CC(C)CCn1cc(C(C(=O)O)N2CCSCC2)cn1 (configuration not stated) | -1.17
COc1ccc(-c2cc(C3CCCCCN3S(C)(=O)=O)on2)cc1 (configuration not stated) | 0.46
Cc1cccc(OC2CCN(C(=O)c3ccc4ncsc4c3)CC2)n1 | -3.78
CNC(=O)c1cccc(CCNc2ccccn2)c1 | 1.68
CCn1nc(C)c2c1cnn2CCNS(=O)(=O)Cc1ccccc1 | 9.6
Cc1nc(CC(=O)N2CCCC2c2nc(-c3ccccc3)no2)cs1 (configuration not stated) | 7.01
CS(=O)(=O)C1CCN(S(=O)(=O)c2ccc(F)c(F)c2)CC1 | -10.4
Cc1nc(CN(C)C2CCN(CC(=O)NC3CCOCC3)C2)no1 (configuration not stated) | -7.15
NCc1csc(CCc2ccccc2)n1 | -0.138
c1ccc2sc(NCC3(N4CCOCC4)CCSC3)nc2c1 (configuration not stated) | 0.375
COc1ccc2c(c1)CCCC2CC(=O)O (configuration not stated) | -2.74
O=C(Cc1ccon1)N1CCN(c2ccncc2Cl)CC1 | -2.47
CNCC(=O)N1CCCCC1c1nccc(C)n1 (configuration not stated) | -15.4
CN(Cc1ccc(-n2cccn2)cc1)C[C@@H]1CCCN2CCCC[C@H]12 | 0.537
CCc1nccn1C1CCCN(C(=O)c2cn3c(C)cccc3n2)C1 (configuration not stated) | -14.5
COCc1n[nH]c2c1CN(C(=O)c1ccncc1)C2 | 16.6
CC(C)N1CCC(Cc2cncc(-c3cc(F)ccc3C(=O)O)n2)CC1 | -8.36

Compound | cytotoxicity at 10 µM [%]
Cc1nc(CNCC(O)COc2ccc3c(c2)OCO3)cs1 (configuration not stated) | 4
CCS(=O)(=O)N1CC[C@@H]2[C@H](CC1)N(Cc1cccc(C)n1)CCS2(=O)=O | -3.98
CN(CCC#N)C(=O)CN1CCC(c2cc3ccccc3[nH]2)CC1 | 4.35
Cc1ccc(C(=O)N2CCCCC2c2[nH]ncc2S(C)(=O)=O)s1 (configuration not stated) | -11.4
Cc1ccc(OCC2CCCN(C(=O)CCn3ccccc3=O)C2)cc1 (configuration not stated) | -4.27
O=C1CCN(C(=O)C2(c3ccc(Br)cc3)CC2)CCN1 | 1.56
C=C(C)CN(CC)C(=O)CN1CCCC1C(=O)N(C)C (configuration not stated) | 8.52
Cc1cnn(CC2CCCN2C(=O)Cn2nc(C)c(Cl)c2C)c1 (configuration not stated) | -11.3
Cc1ccc(CN[C@@H]2COC[C@H]2Cc2cc(C)no2)cc1 | -23.2
COC1CCCN(C2CCN(c3cccc(-c4csc(C)n4)c3)CC2)C1 (configuration not stated) | 0.929
CCn1ccnc1CN1CCN(CCCS(C)(=O)=O)CC1C (configuration not stated) | -194
CN(C)C(=O)c1n[nH]c2c1CN(CC1CCCCC1)C2 | 2.86
COCCN1CCN(C(C)C(=O)Nc2ccnn2C(C)C)CC1 (configuration not stated) | -8.83
CC(=O)NCC(=O)N1CCOC(c2cccc(N)n2)C1 (configuration not stated) | -4.68
CN(Cc1csc(-c2cccs2)n1)Cc1ncccc1C(=O)O | -11.5
CO[C@H]1CN(C(C)C)C[C@@H]1NC(=O)Nc1ccc(C(F)(F)F)cc1 | 2.05
CN1CCOC(c2cncc(CCC(N)=O)n2)C1 (configuration not stated) | -2.86
Cc1ccc(C(=O)N2CC(Oc3ccccc3C)C2)s1 | 17.1
Cc1nc(C2(O)CCCNCC2)sc1CCOc1ccc(F)cc1 (configuration not stated) | -15.8
CN(C)c1ccc(-c2noc([C@@H]3CCCN3)n2)cn1 | 1.73
COCCNC(=O)c1nc(-c2ccc3cc[nH]c3c2)no1 | -0.208
Cn1cc(C(=O)N2CCC(c3ncc[nH]3)CC2)cn1 | -5.42
O=C(CN1CCc2[nH]c3ccccc3c2C1)NCc1ccco1 | -3.04

Compound | cytotoxicity at 10 µM [%]
O=C(NCc1cccnc1OCC(F)(F)F)N1CCOCC1 | -43.4
CC(=O)c1cccc(NC(=O)Cn2cnc(-c3ccccc3)cc2=O)c1 | -12.3
CCc1nn(C)c(Cl)c1CN(CC)Cc1cnn(CC)c1 | 4.36
CC(C)NC(=O)c1ccc2c(c1)nc1n2CCN(C(C)C)C1 | 3.54
COCc1nnc(-c2cccc(C(=O)N(C(C)C)C3CCC3)c2)o1 | 1.51
COc1c(CC2CC(CO)=NO2)c(Br)c2c(c1OC)OCO2 (configuration not stated) | -1.43
CNC(=O)c1cccnc1N1CCC(Oc2ccc(F)cc2)CC1 | 3.41
OCC1CCCN1c1cc(NCc2cccc3cccnc23)ncn1 (configuration not stated) | -15.6
O=c1c2cc3c(cc2nnn1Cc1cccc(F)c1)OCCO3 | 6.39
COCCN1C[C@@H]2CN(Cc3cccc(F)c3)CCC[C@]2(C(=O)O)C1 | 0.928
O=C(NCc1ccc(OCC2CC2)nc1)C1COc2ccccc2O1 (configuration not stated) | 0.0616
Cc1oc(C(=O)O)cc1S(=O)(=O)Nc1ccc(Br)cc1Cl | -5.09
Cc1cc(NC(C)c2n[nH]c(C)n2)n2nc(C)c(C)c2n1 (configuration not stated) | -11.4
COCCOc1ncccc1-c1noc([C@@H]2CCCN2C2CCC2)n1 | -7.68
Cc1csc(C2NC3(CCCC3)C(=O)N2CC2CC2)n1 (configuration not stated) | 3.24
CC(NC(=O)NCCCN1CCCC1)c1nncn1C (configuration not stated) | -0.373
CC(C)OCCC1CCCCN1S(=O)(=O)c1cnn(C)c1 (configuration not stated) | 5.68
Nc1ncc(C(=O)N2CCCC(N)CC2)c(-c2ccccc2)n1 (configuration not stated) | -132
CCCOc1ccc(CC2=NC(C)(CO)CO2)cc1 (configuration not stated) | 24.8
CC(NS(C)(=O)=O)C(=O)N1CCCN(Cc2cscn2)CC1 (configuration not stated) | -5.95
Cc1nnc(NC(=O)CN2CCc3nn(C(C)C)c(=O)cc3C2)s1 | -18.9
Cc1cccc(C)c1NC(=O)c1n[nH]c(-n2cnnc2)n1 | -10.6
CCn1nc(C)c2nnn(CC(=O)Nc3cccc(Cl)c3)c(=O)c21 | 4.47

Compound | cytotoxicity at 10 µM [%]
CCN(C(=O)C(C)C)C(c1cccnc1)c1ccc2c(c1)CCO2 (configuration not stated) | 2.14
O=C(NCCC1CCCCO1)c1cc(COc2cncc(Cl)c2)on1 (configuration not stated) | -1.73
NC(=O)CSc1ccccc1NC(=O)C1CCCCC1 | -127
CCc1ccc(-c2c(C)c(-c3cnn(C)c3)nc(N)c2C#N)o1 | -133
O=C(NC1CC1)N1CCOCC2(CCN(Cc3cccs3)C2)C1 (configuration not stated) | -2.6
Cc1cn2c(CN(C)C(=O)c3nccnc3N)c(C)nc2s1 | -4.12
O=C(Nc1nccs1)C1CCN(Cc2cccc3c2OCCO3)CC1 | -1.95
CCCS(=O)(=O)N1C[C@@H](Oc2ncccc2F)[C@H]2OCCC[C@H]21 | 2.95
Cc1ccc(C)c(NCc2nc3n(n2)CCCCC3)c1 | 6.39
COc1ccc(C(C)NC(=O)N2CCNC(=O)CC2)cc1F (configuration not stated) | 13.5
Cc1cc(C)nc(Nc2cccc(C3CCCN(CCO)C3)n2)n1 (configuration not stated) | -12.9
COCCN1CCN(c2ncnc3nc(C)cc(C)c23)CC1 | 2.42
CCNc1ncc(C(=O)NCc2ccc(F)c(C(F)(F)F)c2)cn1 | -5.96
COCCN1CC(O)CN(C(=O)c2ccc(SC)cc2)CC1=O (configuration not stated) | -0.53
Cc1cccc(N2CC[C@H]3CO[C@H](CN(C)Cc4ccco4)[C@H]3C2)n1 | 13.3
Cc1nc(CN2C[C@@H]3CN(C(=O)c4ccncc4)C[C@@H]3C2)cs1 | -108
Cc1ccc(C(=O)N2C[C@H]3CCC[C@@]3(COCc3cccnc3)C2)s1 | 3.24
Cc1c[nH]c(CN2CCCCC2CCN(C)C)c(C)c1=O (configuration not stated) | -2.97
c1ccc(C2CCN(c3cncc(-n4cccn4)n3)CC2)cc1 | -15.3
Cc1cc(-n2cccn2)ccc1CN1C[C@@H](CN(C)C)[C@@H](CO)C1 | -9.4
